A selection: hits, their analogues and other compounds. The true share with any hit is near 27%.
CYP2C9 inh – inhibitors of human CYP2C9. inhibition, % at 5 µM. CYP2C9 Supersomes, luciferin-H conversion, luminescence. P11712. hit rate 20% among 96,000;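 active = blocking of liver enzyme CYP2C9 beyond about 50% at 5 µM, limit read from the data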
HIV Rev-RRE inh – disrupts HIV-1 Rev binding to RRE RNA. AID 704. P05866. Rev peptide-RRE RNA binding, FRET. hit rate 0.79% among 97,000. inhibition, % at 8 µM;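 active = inhibition above the screen-wide mean plus 3 SD, cut at about 35% in these data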;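 note: 0% = median DMSO wells and 100% = median Neomycin B control wells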
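Assay system: Labelled RRE RNA duplex and labelled Rev peptide | Times: 5 min preincubation and 15 min binding, 25 °C | Detection: FRET, ex 480 nm, em 540 and 671 nm | Evaluation: % inhibition of FRET ratio versus controls | Benchmarks: DMSO wells as 0% and neomycin B wells as 100% inhibition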
CYP2C9 act – activators of human CYP2C9; P11712; recombinant CYP2C9, luciferin-H conversion, luminescence; active compounds read high; factor 1 = untreated enzyme, 0 = blocked; activation factor at 5 µM; hit rate 1.4% among 96,000;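 active = activation factor of 2 or more for CYP2C9 at a 5 µM dose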;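 note: 0 = sulfaphenazole-blocked wells and 1 = vehicle-only wells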
Cav3 T inh – human Cav3.2 channel inhibition, primary screen | O95180 | Cav3.2-expressing cells, Fluo-4 calcium fluorescence FDSS; active compounds read low | B-score at 10 µM | hit rate 4% among 100,000 | AID 449739;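 active = single-dose well whose peak fluorescence ratio is a statistical outlier from its plate by either plate-standardised score or position-corrected B-score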
CYP2C19 activ – cytochrome P450 2C19 (human) activation. recombinant CYP2C19, luciferin-H EGE luminescence; active compounds read high; 0 = fully inhibited enzyme, 1 = untreated enzyme. activation factor at 5 µM. 96,000 tested, under 10 active. AID 1025;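 active = activation factor of at least 2 at 5 µM in the primary screen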;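 note: 0 = wells with 2.5 mM tranylcypromine and 1 = vehicle-only wells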
CYP2C19 inhib – human CYP2C19 inhibition; inhibition, % at 5 µM; hit rate 21% among 96,000; AID 778; CYP2C19 Supersomes, luciferin-H EGE luminescence, 30 min;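 active = CYP2C19 inhibition above a set limit at 5 µM in the primary screen, cut at about 50% in these data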;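 note: plate controls were negative control wells for no effect and 2.5 mM tranylcypromine positive control for full effect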
Starred values were filed as active, the others as inactive; / = no result shown; [ ] = another dose, or the depositor's remark.

SMILES	CYP2C9 inh	HIV Rev-RRE inh	CYP2C9 act	Cav3 T inh	CYP2C19 activ	CYP2C19 inhib
CC(C)(C)C(=O)C(Oc1cccc2nonc12)n1cncn1 (stereo unspecified)	-2.9	-0.1	1	0.0772	0.9	12.0
COc1ccc(C(=O)COc2ccc(NC(C)=O)cc2)cc1	45.4	9.2	0.5	0.273	0.5	47.8
CC(C)c1ccc(CNCc2ccccc2)cc1	8.4	-9.0	0.9	0.118	0.2	75.2*
O=C1N/C(=N\N=C\c2ccc3ncccc3c2)SC1Cc1ccc(SC(F)F)cc1 (stereo unspecified)	48.5	5.7	0.5	-0.18	1	-3.9
CSc1nn(CCc2ccncc2)c(=S)s1	64.9*	1.4	0.4	-0.0703	0	97.1*
COc1cc(C#CC#CCN2CCCCC2)ccc1O	-75.5	1.5	1.8	-0.838	0.5	47.5
CC(=O)c1cc2c(cc1NC(=O)CN1CCCCC1C)OCO2 (stereo unspecified)	7.1	2.6	0.9	-1.07	0.6	41.7
O=C(Cn1c(=O)oc2cc(S(=O)(=O)N3CCCC3)ccc21)N1CCc2ccccc2C1	63.7*	2.0	0.4	-5.67*	1	2.6
CCOc1ccc(CCNC(=O)C2CCCN(c3nn4c(=O)cc(C)nc4s3)C2)cc1OCC (stereo unspecified)	34.7	/	0.7	1.25	0.7	31.3
COCCCNC(=O)c1cc(C(=O)c2c(-c3c(Cl)cccc3Cl)noc2C)c[nH]1	7.5	-0.7	0.9	1.03	1	-3.7
Cc1cc(C)c(NC(=O)/C=C\C(=O)O)c([N+](=O)[O-])c1	4.2	10.9	1	0.0921	1	-2.8
Cc1ccc(C2CC(c3cccc(Br)c3)Nc3nnnn32)cc1 (stereo unspecified)	34.7	10.0	0.7	-2.43	0.5	51.4*
O=C1CCN(Cc2ccccc2)CCN1CCO	/	/	/	0.487	/	/
CCNc1sc(C(=O)c2cccs2)c(N)c1-c1nc2ccccc2s1	89.5*	29.8	0.1	-0.252	0.5	52.9*
Cc1ccc(N=Cc2sc(O)c3ccccc23)cc1	30.7	132.1*[fluorescence artefact?]	0.7	-0.644	0.8	18.6
C=CCn1c(SCc2cc(=O)n3ccsc3n2)nc2scc(C3CC3)c2c1=O	44.7	/	0.6	-0.749	0.9	7.1
COc1ccc2ccccc2c1C1CC(=O)N2CN(C3CCCCC3)CSC2=C1C#N (stereo unspecified)	89.5*	4.7	0.1	-0.879	0.4	55.2*
O=C(c1ccc(C(F)(F)F)cc1)c1c[nH]c(C(=O)NCCCn2ccnc2)c1	87.7*	4.3	0.1	1.58	0	95.1*
CCCc1[nH]nc2c1C(c1ccc(OC(=O)N3CCOCC3)c(OC)c1)C(C#N)=C(N)O2 (stereo unspecified)	4.2	0.0	1	0.0839	1	1.8
Cc1cc2ncn(C3CC(=O)N(Cc4ccc(N5CCCC5=O)cc4)C3=O)c2cc1C (stereo unspecified)	37.0	7.0	0.6	0.987	0.7	30.2
O=C(CN(C(=O)Cn1nnc(-c2cccs2)n1)c1ccc2c(c1)OCCO2)NCC1CCCO1 (stereo unspecified)	87.6*	4.3	0.1	-0.0117	0.7	33.3
O=S(=O)(Nc1cccnc1)c1ccc2c(c1)OCCO2	14.3	11.5	0.9	0.00803	0.4	57.8*
COc1ccc(/C=C(/NC(=O)c2ccccc2)C(=O)N/N=C/c2cccs2)cc1OC	3.1	6.5	1	-0.0268	0.7	28.8
CC(O)Cc1cn([C@@H](CCCCN)C(=O)N2CCNCC2)nn1 (stereo partly specified)	/	/	/	-0.385	/	/
C=CCn1c(-c2ccccc2)ccc(C#N)c1=O	13.7	15.4	0.9	-0.972	0.8	18.1
SMILES	CYP2C9 inh	HIV Rev-RRE inh	CYP2C9 act	Cav3 T inh	CYP2C19 activ	CYP2C19 inhib
CCn1c(SCC(=O)c2ccc3ccccc3c2)nnc1-c1ccco1	40.4	12.1	0.6	0.671	0.8	18.8
CCCOC(=O)C1=C(C)NC2=C(C(=O)CCC2)C1c1cccc(OC)c1OC (stereo unspecified)	20.5	-2.5	0.8	-0.476	0.2	77.8*
COc1cccc(NC(=O)c2ccccc2-c2nc(-c3ccc(Cl)cc3)no2)c1	83.2*	13.3	0.2	-2.48	0.3	69.0*
CCOC(=O)CN1C(=O)C(O)(c2c(C)[nH]c3ccccc23)c2ccccc21 (stereo unspecified)	94.1*	6.4	0.1	/	0	98.7*
CCC(=O)Nc1c2c(nn1-c1ccccc1C)CSC2	/	2.4	/	-1.55	/	/
O=C(NCC1CCCO1)C(c1cccs1)N(Cc1cccs1)C(=O)Cn1nnc(-c2cccs2)n1 (stereo unspecified)	/	4.5	/	-7.13*	/	/
CC(/C=N/NC(=O)Cc1cccs1)=C\c1ccco1	46.9	0.3	0.5	-0.361	0.8	17.4
Cc1c(C2(O)C(=O)Nc3ccc(F)cc32)c(=O)n(-c2ccccc2)n1C (stereo unspecified)	26.4	2.4	0.7	-0.244	1.2	-21.7
CC1=N/C(=C\c2ccc([N+](=O)[O-])cc2)C(=O)N1c1ccc(Cl)cc1	-17.6	2.0	1.2	-0.0818	1	-0.1
CCn1c(=O)cc(SCC(=O)Nc2ccc3c(c2)OCO3)c2ccccc21	-16.7	3.5	1.2	-0.415	0.3	71.3*
COc1ccc(C(=O)Nc2cccc(C(C)=O)c2)c(OC)c1OC	15.2	11.8	0.8	-1.63	0.4	62.8*
Cc1sc2nc(C3CC3)nc(SCC(=O)N3c4ccccc4CC3C)c2c1C (stereo unspecified)	98.7*	9.5	0	-3.09	0.3	65.1*
COc1ccccc1N1CCN(CC(=O)c2c(C)[nH]c3ccccc23)CC1	-84.7	0.6	1.8	-0.715	0.1	86.8*
CCCCCNc1nc(N2CCCC2)c2c(c1C#N)CCN(C)C2	29.8	10.8	0.7	-1.17	0.7	29.3
Cn1c(NCc2ccco2)nc2c1c(=O)n(Cc1ccc(Br)cc1)c(=O)n2C	-0.4	1.2	1	-1.39	0.9	5.9
COc1ccccc1N1CCN(C(=O)C2CC=CCC2C(=O)O)CC1 (stereo unspecified)	-9.6	2.4	1.1	1.25	1	3.9
CCOCCCNC(=O)c1c[nH]c2ccc(S(=O)(=O)Nc3cccc(OC)c3)cc2c1=O	67.7*	14.4	0.3	0.302	0.7	26.7
CCOC(=O)/C(C#N)=C\c1cc(C)n(-c2ccccc2)c1C	21.6	4.4	0.8	-0.403	0.8	21.4
O=c1c([N+](=O)[O-])c(N2CCCCCC2)c2ccccc2n1-c1ccccc1	7.4	7.3	0.9	1.17	1	0.2
CC1(C)NC(=O)N(CCOCCSc2ccccc2)C1=O	39.3	7.3	0.6	0.057	0.1	85.9*
CCCn1c(SCC(=O)NC(C)(C)C)nnc1C(C)C	-15.3	2.6	1.2	-0.0896	1.1	-7.3

Compound activity as filed in PubChem.
